UCH37 inh = human UCH37 deubiquitinating enzyme inhibition; 330,000 compounds, 0.33% hits; inhibition, % (concentration not given with the values); purified proteasome/UCH37, Ub-AMC cleavage fluorescence;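 active = mean inhibition over replicate wells above about 20%, limit read from the data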;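 also: 0% = compound-free wells with enzyme and 100% = wells lacking proteasome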
Target sequence (Q9Y5K5 whole entry, looked up): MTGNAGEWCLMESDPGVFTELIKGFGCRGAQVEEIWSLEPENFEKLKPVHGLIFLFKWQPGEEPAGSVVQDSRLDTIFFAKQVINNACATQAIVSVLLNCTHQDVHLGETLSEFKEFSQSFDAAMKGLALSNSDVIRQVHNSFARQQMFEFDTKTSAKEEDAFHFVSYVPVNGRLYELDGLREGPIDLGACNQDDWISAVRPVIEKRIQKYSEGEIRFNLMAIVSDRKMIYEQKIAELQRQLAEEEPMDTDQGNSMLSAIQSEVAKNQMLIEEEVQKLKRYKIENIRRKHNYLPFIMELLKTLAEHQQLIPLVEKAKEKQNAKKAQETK
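Signal – fluorescence, ex 355 nm, em 460 nm · System – Proteasome-bound UCH37 · Input – 0.15 nM proteasome as dispensed · Timing – 30 min preincubation with enzyme, 25 min cleavage at room temperature · Read-out basis – percent inhibition of cleavage signal versus uninhibited and no-proteasome wells · Medium – Tris-HCl pH 7.4 with ATP-MgCl2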
CRFR2-BP ag = agonists of human CRF-binding protein/CRF-R2 receptor complex; HEK293 CRF-R2/CRF-BP, calcium dye fluorescence (FLIPR); percent of saturating CRF peptide response; activation, % at 13.2 µM; 350,000 compounds, 0.46% hits;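 active = activation of at least 50%, plus an integration ratio under a set limit after plate pattern correction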;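 also: plate controls were neutral control wells without compound for no effect and CRF at EC100 for full effect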
H9c2 protect = protects H9c2 cardiomyocytes from peroxide injury; H2O2 injury protection, ATPLite, 2 h; protection from H2O2 cell death, % at 20 µM; 360,000 compounds, 0.63% hits; AID 588492;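 active = compounds giving at least 50% protection of heart cells from peroxide-induced death in the single-dose screen, raw or plate-pattern-corrected value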;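 also: 0% = DMSO wells with peroxide and 100% = DMSO wells without peroxide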
CRFR2-BP antag = antagonists of CRF-binding protein/CRF-R2 receptor complex | HEK293 CRF-R2/CRF-BP, CRF-induced calcium fluorescence | inhibition, % at 11.8 µM | 350,000 compounds, 0.59% hits;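 active = inhibition of the ligand-induced calcium signal above about 50% at the single tested concentration, limit read from the data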
iPSC survival up = enhancers of human iPSC single-cell survival; hiPSC single-cell survival, ATPlite luminescence; 100% = ROCK inhibitor wells, 0% = DMSO; 360,000 compounds, 0.044% hits; survival enhancement, % at 20 µM; in the data active = survival enhancement above about 18%;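 also: cells exposed to compounds for 16 hours before the ATP read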
beta cell repl = MIN6 beta-cell proliferation induction. proliferation, % at 10 µM. MIN6 cells proliferation, ATPlite luminescence, 48 h; cells starved in 0.2% serum; 100% = growth in 10% serum. 330,000 compounds, 0.29% hits. AID 2380;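 active = compounds whose signal lies at least 3.5 SD above the mean of all wells on their plate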;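 also: 0% = DMSO-treated cells in low-serum medium and 100% = 10% serum control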
Active calls of the source: *; ! = not active in a repeat. In the library only some 2.1% were active in any assay of this set; here they are far more common.

Results for O=C1CC(c2ccccc2)CC(O)=C1C=NCCCO (stereo unspecified) ?
UCH37 inh: 22.1*; CRFR2-BP ag: -0.3; H9c2 protect: -5.9; CRFR2-BP antag: 4.8; iPSC survival up: 4.0; beta cell repl: -3.7

Results for COc1ccc(CCCC(=O)NN=Cc2ccccc2OC)cc1 ?
UCH37 inh: 3.7

Results for CSCCC(NS(=O)(=O)c1ccccc1)C(=O)OCc1cc(=O)oc2cc(O)ccc12 (stereo unspecified) ?
CRFR2-BP ag: 2.0; H9c2 protect: 56.3*; CRFR2-BP antag: -0.1; iPSC survival up: -0.3; beta cell repl: 3.8

How did O=C(C[C@H]1C[C@H](C(=O)N2CCCCC2)[C@@]2(CCc3ccccc3)c3[nH]c4ccc(Cl)cc4c3CCN2C1=O)NCCN1CCOCC1 do in these assays?
UCH37 inh: 2.0; CRFR2-BP ag: 57.4*; H9c2 protect: -6.8; CRFR2-BP antag: -3.4; iPSC survival up: -3.0

What do the screens show for `Cc1c(N2C(=O)/C(=C3/C(=O)N(C)c4ccccc43)SC2=S)c(=O)n(-c2ccccc2)n1C`?
UCH37 inh: 5.1; CRFR2-BP ag: -3.2; H9c2 protect: 10.4; CRFR2-BP antag: 9.5; iPSC survival up: 1.5; beta cell repl: 0.1

How did CCOc1ccc2ccccc2c1C(=O)N[C@@H]1C(=O)N2[C@@H]1SC(C)(C)[C@@H]2C(=O)O do in these assays?
UCH37 inh: 4.6; CRFR2-BP ag: -1.2; H9c2 protect: 77.9*!; CRFR2-BP antag: -3.8; iPSC survival up: -3.5; beta cell repl: -2.9

What do the screens show for `COCC(=O)N(C)[C@H]1C[C@H]2c3cc(N4CCN(C)CC4)ccc3CCN2C(=O)[C@H]1[C@H](C)O`?
CRFR2-BP ag: -1.2; H9c2 protect: 0.9; CRFR2-BP antag: 111.1*; iPSC survival up: -0.7

What do the screens show for `CCN1C(=O)/C(=C/C=C2/Sc3ccccc3N2CCO)SC1=S`?
UCH37 inh: 9.4; CRFR2-BP ag: 14.5; H9c2 protect: 8.5; CRFR2-BP antag: -17.0; iPSC survival up: -1.0; beta cell repl: 1.5

Results for Cn1c(N=Cc2cc(Cl)ccc2O)nc2ccccc21 ?
UCH37 inh: -1.8

Results for COc1ccc(CCNC(=O)COc2ccc(N(C)S(=O)(=O)c3ccc(C)cc3)cc2)cc1OC ?
UCH37 inh: 1.4; CRFR2-BP ag: -1.9; H9c2 protect: -1.9; CRFR2-BP antag: 102.6*; iPSC survival up: 0.6; beta cell repl: -2.8

Results for Cc1ccc(C(=O)NNC(=S)NC(=O)c2ccc(Cl)cc2)cc1 ?
UCH37 inh: 0.8; CRFR2-BP ag: 216.2*; H9c2 protect: 18.0; CRFR2-BP antag: -123.0; iPSC survival up: -1.4; beta cell repl: -5.1

Results for CN(C(=O)CN1C(=O)/C(=C/c2ccccc2Cl)SC1=S)C1CCS(=O)(=O)C1 (stereo unspecified) ?
UCH37 inh: 5.6; CRFR2-BP ag: 6.0; H9c2 protect: 0.9; CRFR2-BP antag: 53.0*; iPSC survival up: -0.1; beta cell repl: -0.8

What do the screens show for `COc1ccc(/C(O)=C2/C(=O)C(=O)N(CCN(C)C)C2c2cccnc2)cc1C` (stereo unspecified)?
UCH37 inh: 12.0; CRFR2-BP ag: 94.3*; H9c2 protect: -0.9; CRFR2-BP antag: 4.9; iPSC survival up: 0.1; beta cell repl: -1.2

How did C[C@]12c3[nH]c4ccccc4c3CCN1C(=O)C(CC(=O)NCC13CC4CC(CC(C4)C1)C3)C[C@@H]2C(=O)N1CCOCC1 (stereo partly specified) do in these assays?
UCH37 inh: 1.0; CRFR2-BP ag: 55.1*; H9c2 protect: -1.4; CRFR2-BP antag: -47.9; iPSC survival up: 0.5; beta cell repl: -4.6

How did COc1cc(C=NNC(=O)c2ccncc2)ccc1OCC(=O)Nc1cccc([N+](=O)[O-])c1 do in these assays?
UCH37 inh: 1.1

Results for COc1cccc(CN(C)C(=O)C(Cc2ccccc2)NC(=O)c2ccccc2)c1OC (stereo unspecified) ?
UCH37 inh: 2.9; CRFR2-BP ag: -1.1; H9c2 protect: 57.2*; CRFR2-BP antag: -7.8; iPSC survival up: -0.3; beta cell repl: 3.2

What do the screens show for `Cc1ccc(C)c2sc(NC(=O)c3ccc(N4C(=O)CCC4=O)cc3)nc12`?
UCH37 inh: -4.3; CRFR2-BP ag: 116.2*; H9c2 protect: -7.9; CRFR2-BP antag: -115.2; iPSC survival up: 0.3; beta cell repl: -2.3

Results for N#Cc1ccc(CN(Nc2ccccc2)c2ccccc2)cc1 ?
CRFR2-BP ag: -2.4; H9c2 protect: -6.5; CRFR2-BP antag: 55.7*; iPSC survival up: -1.7

Results for Cc1ccc(-c2ccc(C=N/N=C3/NC(=O)C(CC(=O)O)S3)o2)c([N+](=O)[O-])c1 (stereo unspecified) ?
UCH37 inh: 24.9*

Results for O=c1[nH]c(SCCOc2ccccc2F)nc2ccccc12 ?
UCH37 inh: -1.7; CRFR2-BP ag: -2.8; H9c2 protect: 12.1; CRFR2-BP antag: -1.6; iPSC survival up: -0.2; beta cell repl: 3.6

Results for CCCCOc1ccc(C=NNc2cc(N3CCOCC3)nc(C)n2)cc1 ?
UCH37 inh: 3.0

Results for C[C@H](O)[C@@H]1C(=O)N2CCc3ccc(N4CCN(C)CC4)cc3[C@@H]2C[C@@H]1N(C)C(=O)c1ccc(C#N)cc1 ?
CRFR2-BP ag: 1.1; H9c2 protect: 19.5; CRFR2-BP antag: -9.7; iPSC survival up: 3.3

What do the screens show for `Cc1cccc(C(=O)NC(=S)N2CCN(C(=S)NC(=O)c3cccc(C)c3)CC2)c1`?
CRFR2-BP ag: -0.7; H9c2 protect: 6.8; CRFR2-BP antag: 50.2*; iPSC survival up: -1.2; beta cell repl: 0.0

What do the screens show for `Cc1ccc(NC(=O)c2ccccc2)cc1`?
UCH37 inh: 0.1; CRFR2-BP ag: -0.7; H9c2 protect: -7.9; CRFR2-BP antag: -0.3; iPSC survival up: -2.4; beta cell repl: -1.1

What do the screens show for `Cc1cc(SCC(=O)Nc2cccc(S(N)(=O)=O)c2)c(C)cc1Br`?
UCH37 inh: 6.1; CRFR2-BP ag: 1.8; H9c2 protect: -20.8; CRFR2-BP antag: 102.9*; iPSC survival up: 1.8; beta cell repl: 2.4

How did CC(=O)c1ccc(-c2cnc3c(NC=O)cc(-c4ccccc4Oc4ccccc4)cn23)cc1 do in these assays?
H9c2 protect: 19.3; iPSC survival up: -0.9

Results for CCn1c(SCC(=O)N2c3ccccc3CCc3ccccc32)nc2c1c(=O)n(C)c(=O)n2C ?
UCH37 inh: 0.4; CRFR2-BP ag: -3.1; H9c2 protect: 31.8; CRFR2-BP antag: 9.9; iPSC survival up: -1.9; beta cell repl: -1.2

Results for CC(=NNc1ncc(Cl)cc1Cl)c1ccc(S(=O)(=O)NCc2ccco2)cc1 ?
UCH37 inh: 7.5

Results for CN(C)C=Nc1c(C#N)cnn1-c1ccc(C(F)(F)F)cn1 ?
UCH37 inh: 4.1

What do the screens show for `Oc1ccc(Br)cc1C=Nn1cnc2ccccc21`?
UCH37 inh: -2.5

Results for CCN(CC)c1ccc(C=NN=C(N)N)c(O)c1 ?
UCH37 inh: -20.4

Results for Cn1c(=O)c(C(=O)NCc2ccccc2Cl)c(O)c2ccccc21 ?
UCH37 inh: -2.3; CRFR2-BP ag: 1.4; H9c2 protect: 12.9; CRFR2-BP antag: 64.6*; iPSC survival up: -0.5; beta cell repl: 1.3

What do the screens show for `CCN(CC)S(=O)(=O)c1ccc(NN=Cc2cc(OC)ccc2O)nc1`?
UCH37 inh: 4.9

Screening results: PubChem, several laboratories
